Among the data in ChEMBL document CHEMBL3352402, “Pharmacological evaluation and docking studies of α,β-unsaturated carbonyl based synthetic compounds as inhibitors of secretory phospholipase A₂, cyclooxygenases, lipoxygenase and proinflammatory cytokines” (Bioorg Med Chem, 2014) are IC50 and inhibition values, retold here.

Molecules are shown by their SMILES.

The nature of assay [1]: Inhibition of sPLA2-V (unknown origin) using substrate 1,2-bis(heptanoylthio)-glycerophosphocholine by Ellman's method based photometric assay. On the set-up: species or system Homo sapiens. A general note: In Ellman's method for cholinesterases, released thiocholine reacts with DTNB.
Assay [2] addresses T1, Prostaglandin G/H synthase 1 (Ovis aries, UniProt P05979).
T1 sequence (P05979 whole entry): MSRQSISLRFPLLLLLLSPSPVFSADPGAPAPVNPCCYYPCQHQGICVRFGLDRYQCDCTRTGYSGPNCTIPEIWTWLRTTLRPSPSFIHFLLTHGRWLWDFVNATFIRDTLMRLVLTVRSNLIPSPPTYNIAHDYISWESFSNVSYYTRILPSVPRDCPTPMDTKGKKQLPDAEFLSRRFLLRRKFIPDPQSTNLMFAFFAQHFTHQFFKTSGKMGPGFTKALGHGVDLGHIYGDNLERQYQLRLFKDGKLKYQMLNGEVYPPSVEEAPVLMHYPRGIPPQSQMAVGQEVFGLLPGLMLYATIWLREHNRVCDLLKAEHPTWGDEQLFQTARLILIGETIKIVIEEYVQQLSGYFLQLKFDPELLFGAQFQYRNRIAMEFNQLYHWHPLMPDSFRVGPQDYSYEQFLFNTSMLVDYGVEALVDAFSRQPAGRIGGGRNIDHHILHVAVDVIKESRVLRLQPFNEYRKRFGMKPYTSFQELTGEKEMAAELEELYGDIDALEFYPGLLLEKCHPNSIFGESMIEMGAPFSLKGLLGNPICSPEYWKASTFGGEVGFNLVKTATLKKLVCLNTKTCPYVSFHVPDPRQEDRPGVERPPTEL
Put plainly: Inhibition of ovine COX1 using arachidonic acid substrate assessed as PGE2 production ELISA method after 2 mins. (In general: An ELISA detects its analyte on a solid surface through an enzyme-linked reagent.)

The target in assay [3] is Lipoxygenase (Glycine max) (UniProt Q39829). Put plainly: (§1) Inhibition of soybean lipoxygenase after 5 mins by colorimetric assay. The gist of the method:
(§2)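 Purified soybean lipoxygenase resuspended in 0.1 M Tris-HCl, pH 7. Enzyme plus test sample was started with substrate (dissolved in KOH, diluted to 1 mM) at room temperature for 5 min. Chromogen was added for 5 min to stop the reaction, then absorbance read at 490 nm. Activity is relative to enzyme plus substrate alone.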

For the next assay, the target named is Lipoxygenase (Glycine max, UniProt Q39829). The description is as §1. The gist of the method: as §2
Assay [4] has as its target Lipoxygenase (Glycine max) (UniProt Q39829). Briefly: Inhibition of soybean lipoxygenase at 40 ug/mL after 5 mins by colorimetric assay.
Assay [5] has as its target T2, Prostaglandin G/H synthase 2 (Homo sapiens, UniProt P35354).
T2 sequence (P35354 whole entry): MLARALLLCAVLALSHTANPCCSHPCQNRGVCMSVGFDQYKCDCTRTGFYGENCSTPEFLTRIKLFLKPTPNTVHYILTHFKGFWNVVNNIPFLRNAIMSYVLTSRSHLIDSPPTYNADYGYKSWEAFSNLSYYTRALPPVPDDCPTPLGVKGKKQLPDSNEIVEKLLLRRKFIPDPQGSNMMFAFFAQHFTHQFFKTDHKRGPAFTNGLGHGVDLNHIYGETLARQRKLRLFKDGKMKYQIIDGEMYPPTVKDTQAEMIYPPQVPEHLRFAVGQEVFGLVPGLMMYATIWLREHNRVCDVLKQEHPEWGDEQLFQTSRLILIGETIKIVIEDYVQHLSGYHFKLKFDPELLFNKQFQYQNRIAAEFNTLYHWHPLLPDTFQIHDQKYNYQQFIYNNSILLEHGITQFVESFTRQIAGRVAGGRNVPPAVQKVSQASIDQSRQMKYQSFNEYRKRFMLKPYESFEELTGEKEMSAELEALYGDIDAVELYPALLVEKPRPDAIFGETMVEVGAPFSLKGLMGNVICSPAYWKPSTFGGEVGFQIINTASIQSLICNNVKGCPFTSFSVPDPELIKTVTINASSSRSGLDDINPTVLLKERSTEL
Put plainly: Inhibition of human recombinant COX2 using arachidonic acid substrate assessed as PGE2 production ELISA method after 2 mins.

Broadly, the IC50 is the concentration at which inhibition is half-maximal. For orientation: inhibition means the drop in the measured response relative to a control, in per cent. For the molecule `COc1cc(/C=C/C(=O)CC(=O)/C=C/c2ccc(O)c(OC)c2)ccc1O` [CURCUMIN], the results for the IC50 (in assay [1]; in assay [2]; against Lipoxygenase) were 10.1 µM, 29.7 µM and 59.5 µM, respectively. In addition, the inhibition result is “Dose-dependent effect” in assay [3] and 68.3% in assay [4].
Consider `CCOC(OCC)c1ccc(/C=C/C(=O)C2CCc3ccccc3C2=O)cc1` (stereo unspecified), for which the IC50 in assay [1] came to 27.7 µM; in assay [2], 1.12 µM; in assay [5], 13.3 µM; against Lipoxygenase, 52.2 µM. Also, the inhibition in assay [3] and in assay [4] was 69.5% throughout.
